The results in this text go back to ChEMBL document CHEMBL1150222, “Benzophenones and xanthones with isoprenoid groups from Cudrania cochinchinensis” (J Nat Prod, 2001).

Data set [1] concerns HSC-2. The data set can be described thus: Cytotoxicity against human HSC2 cells. The data set is classed as functional. In outline: (§1)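 Human oral squamous carcinoma HSC-2 cells and normal human gingival fibroblasts (HGF) were incubated 24 h with compound added in EtOH (final EtOH in medium below 1%). Viable cells were read as A540 against untreated controls. CC50 is reported in mM as the mean of duplicate determinations.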

Data set [2] can be described thus: Cytotoxicity against HGF cells. The data set is classed as cell-based. The following applies: human. The procedure, abridged: as §1
Data set [3] relates to HSC-2. The data set can be described thus: Selectivity ratio CC50 for HGF to CC50 for human HSC-2 cells.

Usually CC50 stands for the concentration at which the toxic effect on the cells reaches its halfway point. In the case of `CC1(C)C=Cc2c(cc3oc4c(O)cccc4c(=O)c3c2O)O1`, the figures for the CC50 (in the data set on HSC-2 [1]; in data set [2]) were 480 µM and > 650 µM, respectively. Also, the Ratio in the data set with HSC-2 [3] is >1.4.

For the compound `CC(C)=CCc1c(O)cc2oc3ccc(O)cc3c(=O)c2c1O`, the 50% cytotoxic concentration (CC50) (in the data set on HSC-2 [1]; in data set [2]) was > 640 µM throughout.

As for `COc1cc(-c2coc3cc(O)cc(O)c3c2=O)ccc1O` [3'-O-METHYLOROBOL], the CC50 was 160 µM in the data set with HSC-2 [1] and > 670 µM in data set [2]. For the same compound, the Ratio in the data set with HSC-2 [3] is reported as >4.2.

For the compound `CC1(C)C=Cc2c(cc3occ(-c4ccc(O)cc4)c(=O)c3c2O)O1` [ALPINUMISOFLAVONE], the CC50 with HSC-2 [1] was 400 µM; in data set [2], > 600 µM. Moreover, the Ratio in the data set on HSC-2 [3] is >1.5.

On to `C=CC(C)(C)c1c(O)cc2oc3c(O)c(O)cc(CC=C(C)C)c3c(=O)c2c1O` [ALVAXANTHONE], for which the CC50 amounted to 22 µM in the data set on HSC-2 [1] and 25 µM in data set [2]. Further, in the data set on HSC-2 [3], the Ratio is listed as 1.1.

Regarding `COc1c2ccoc2cc2oc(=O)ccc12` [BERGAPTEN], the CC50 with HSC-2 [1] was 720 µM; in data set [2] it was > 930 µM. For the same compound, in the data set on HSC-2 [3], the Ratio is >1.3.

As to `COc1cc(O)c(C(=O)c2cccc(O)c2CC=C(C)C)c(O)c1` [CUDRANONE], the figures for the CC50 (in the data set on HSC-2 [1]; in data set [2]) were 400 µM and > 610 µM, respectively. The Ratio in the data set on HSC-2 [3] was >1.5.

For `CC(C)=CCc1c(O)cccc1C(=O)c1cc2c(cc1O)OC(C)(C)C=C2` [CUDRAPHENONE A], the CC50 came out at 170 µM in the data set on HSC-2 [1] and 430 µM in data set [2]. In the data set with HSC-2 [3], the Ratio is on record as 2.5.

Consider `CC(C)=CCc1cc(C(=O)c2cccc(O)c2CC=C(C)C)c(O)cc1O` [CUDRAPHENONE B], for which the CC50 in the data set with HSC-2 [1] was 36 µM; in data set [2], 90 µM. Moreover, in the data set with HSC-2 [3], the Ratio came to 2.5.

With `CC(C)=CCc1c(O)cccc1C(=O)c1c(O)cc(O)c2c1OC(C)(C)C=C2` [CUDRAPHENONE C], the figures for the half-maximal cytotoxic concentration (CC50) (in the data set on HSC-2 [1]; in data set [2]) were 92 µM and 190 µM, respectively. The Ratio in the data set with HSC-2 [3] was found to be 2.1.

Turning to `CC(C)=CCc1c(O)cccc1C(=O)c1c(O)cc(O)c(CC=C(C)C)c1O` [CUDRAPHENONE D], the half-maximal cytotoxic concentration (CC50) worked out at 52 µM in the data set with HSC-2 [1] and 190 µM in data set [2]. In addition, the Ratio with HSC-2 [3] came to 3.7.

Turning to `CC1Oc2cc3oc4c(O)c5c(cc4c(=O)c3c(O)c2C1(C)C)C=CC(C)(C)O5` (centres undefined) [GERONTOXANTHONE A], the CC50 (in the data set on HSC-2 [1]; in data set [2]) was > 510 µM each time.

`C=CC(C)(C)c1c(O)cc2oc3c(O)c4c(cc3c(=O)c2c1O)C=CC(C)(C)O4` [GERONTOXANTHONE B]: the CC50 is 390 µM in the data set with HSC-2 [1] and > 510 µM in data set [2]. Also, the Ratio in the data set on HSC-2 [3] is listed as >1.3.

In the case of `CC(C)=CCc1cc2c(=O)c3c(O)c4c(cc3oc2c(O)c1O)OC(C)C4(C)C` (centres undefined) [GERONTOXANTHONE G], the CC50 (in the data set with HSC-2 [1]; in data set [2]) was > 510 µM each time.

Turning to `CC(C)=CCc1c(O)cc(O)c2c(=O)c3c(CC=C(C)C)c(O)ccc3oc12` [GERONTOXANTHONE H], the CC50 in the data set with HSC-2 [1] worked out at 120 µM; in data set [2], 200 µM. Also, in the data set with HSC-2 [3], the Ratio is recorded as 1.7.

Take `C=CC(C)(C)c1c(O)c(CC=C(C)C)c(O)c2c(=O)c3ccc(O)c(O)c3oc12` [GERONTOXANTHONE I]: the CC50 in the data set on HSC-2 [1] was 430 µM; in data set [2], > 510 µM. Also, in the data set on HSC-2 [3], the Ratio is reported as >1.1.

As to `C=CC(C)(C)c1c(O)cc2oc3c(O)c(O)c(CC=C(C)C)cc3c(=O)c2c1O` [ISOALVAXANTHONE], the values for the CC50 (with HSC-2 [1]; in data set [2]) were 35 µM and 58 µM, respectively. In addition, the Ratio in the data set with HSC-2 [3] is 1.6.

For `C=CC(C)(C)c1c2c(c(O)c3c(=O)c4ccc(O)c(O)c4oc13)C=CC(C)(C)O2` [MACLURAXANTHONE], the CC50 (in the data set with HSC-2 [1]; in data set [2]) was > 510 µM throughout.

`O=C1C[C@@H](c2ccc(O)cc2)Oc2cc(O)cc(O)c21` [NARINGENIN]: the CC50 in the data set with HSC-2 [1] is 550 µM; in data set [2] it was > 740 µM. In the data set with HSC-2 [3], the Ratio is recorded as >1.3.

In the case of `CC(C)=CCc1c(O)cc(O)c2c1OC(c1ccc(O)cc1)CC2=O` (centres undefined) [SOPHORAFLAVANONE B], the CC50 in the data set on HSC-2 [1] is 130 µM; in data set [2], 190 µM. Also, the Ratio in the data set with HSC-2 [3] amounted to 1.5.

In the case of `CC(C)=CCc1c(O)cc2occ(-c3ccc(O)cc3)c(=O)c2c1O` [WIGHTEONE], the CC50 with HSC-2 [1] worked out at 120 µM; in data set [2] it was 250 µM. For the same compound, the Ratio in the data set with HSC-2 [3] worked out at 2.1.
